Measurements as given in ChEMBL document CHEMBL4665671 (ACS Med Chem Lett, 2019).
Converted amounts (≈) assume the structure as drawn. The source made the active and inactive calls. No cut-off for these calls is given here.

Tests used:
[1] = molecular target: Phosphatidylinositol 4,5-bisphosphate 3-kinase catalytic subunit alpha isoform (Homo sapiens, UniProt P42336); test: Displacement of alexa fluor 647-labeled kinase tracer 314 from recombinant N-terminal His6-tagged p110alpha (unknown origin) by TR-FRET assay
Phosphatidylinositol 4,5-bisphosphate 3-kinase catalytic subunit alpha isoform, sequence (P42336 whole entry, canonical isoform): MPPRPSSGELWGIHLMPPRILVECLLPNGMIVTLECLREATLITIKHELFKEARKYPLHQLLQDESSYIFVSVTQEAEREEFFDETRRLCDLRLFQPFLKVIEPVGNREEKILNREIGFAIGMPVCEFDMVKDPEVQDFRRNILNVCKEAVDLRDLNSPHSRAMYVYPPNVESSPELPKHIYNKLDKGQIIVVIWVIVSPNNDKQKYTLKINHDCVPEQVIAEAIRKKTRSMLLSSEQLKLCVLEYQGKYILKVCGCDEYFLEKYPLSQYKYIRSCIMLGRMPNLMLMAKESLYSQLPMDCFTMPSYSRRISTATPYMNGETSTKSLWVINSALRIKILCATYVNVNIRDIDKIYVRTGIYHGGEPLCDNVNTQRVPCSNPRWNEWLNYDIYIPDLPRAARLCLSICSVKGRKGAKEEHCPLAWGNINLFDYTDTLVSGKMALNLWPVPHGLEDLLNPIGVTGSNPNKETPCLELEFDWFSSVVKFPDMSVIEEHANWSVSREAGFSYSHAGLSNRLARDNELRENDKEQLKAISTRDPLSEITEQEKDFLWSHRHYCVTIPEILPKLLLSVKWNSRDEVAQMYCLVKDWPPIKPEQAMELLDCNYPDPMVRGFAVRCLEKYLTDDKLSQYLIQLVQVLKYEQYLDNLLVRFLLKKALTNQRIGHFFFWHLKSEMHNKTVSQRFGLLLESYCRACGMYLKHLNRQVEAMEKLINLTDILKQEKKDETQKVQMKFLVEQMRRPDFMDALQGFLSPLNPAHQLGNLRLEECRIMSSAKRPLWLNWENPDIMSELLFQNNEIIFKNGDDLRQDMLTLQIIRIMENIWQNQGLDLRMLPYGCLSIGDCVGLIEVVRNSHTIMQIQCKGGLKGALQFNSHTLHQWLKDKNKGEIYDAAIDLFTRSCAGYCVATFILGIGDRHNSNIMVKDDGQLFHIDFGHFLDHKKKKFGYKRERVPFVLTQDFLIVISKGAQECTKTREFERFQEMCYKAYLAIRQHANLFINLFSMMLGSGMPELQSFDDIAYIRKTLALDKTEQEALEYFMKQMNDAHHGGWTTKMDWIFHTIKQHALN

mTORC2 = mTORC2 (Homo sapiens, UniProt P42345); test: Inhibition of mTORC2 in human A2058 cells assessed as reduction in PKB phosphorylation at S473 residue incubated for 1 hr by Western blot analysis; type: cell-based
[2] = molecular target: T1, Serine/threonine-protein kinase mTOR (Homo sapiens, UniProt P42345); test: Displacement of alexa fluor 647-labeled kinase tracer 314 from recombinant human N-terminal GST-fused mTOR (1360 to 2549 residues) expressed in baculovirus expression system by TR-FRET assay
mTORC1 = mTORC1 (Homo sapiens, UniProt P42345); test: Inhibition of mTORC1 in human A2058 cells assessed as reduction in ribosomal protein S6 phosphorylation at Ser235/236 residues incubated for 1 hr by Western blot analysis; type: cell-based
[3] = AUC (0 to 8 hrs) in C57BL/6J mouse plasma at 10 mg/kg, po by UHPLC-MS analysis; type: ADME, organism-based; design: time < 8 hr, route oral, dose 10 mg/kg; conditions: in vivo
Summary of the method: (§1)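 Male C57BL/6J mice, single oral dose 10 mg/kg. Compound extracted from plasma, brain and thigh muscle at set time points over 8 h and quantified by LC–MS. n = 3, mean per time point.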

[4] = Half life in C57BL/6J mouse thigh muscle at 10 mg/kg, po by UHPLC-MS analysis; type: ADME, organism-based; summary of the method: as §1
[5] = Toxicity in po dosed Beagle dog assessed as NOAEL administered via gavage for 14 consecutive days; type: organism-based, Canis lupus familiaris; conditions: in vivo, time 14 day
Summary of the method: (§2)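 14-day pilot toxicokinetic study in Wistar rats (males and females assessed separately) and beagle dogs. NOAEL was set in mg/kg/day.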

[6] = Half life in C57BL/6J mouse brain at 10 mg/kg, po by UHPLC-MS analysis; type: ADME, organism-based; summary of the method: as §1
[7] = Half life in mouse cryopreserved hepatocytes at 2.5 uM measured up to 90 mins by LC-MS/MS analysis; type: ADME, cell-based, Hepatocyte; conditions: 1.5 h
Summary of the method: (§3)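 Cultured rat, mouse, dog and human hepatocytes were incubated with compound. Clearance and half-life were measured. Each experiment was run with n = 3.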

[8] = Cmax in C57BL/6J mouse brain at 10 mg/kg, po after 30 mins by UHPLC-MS analysis; type: ADME, organism-based; design: route oral, dose 10 mg/kg, time 30 min; summary of the method: as §1
Cytochrome P450 2D6 = Cytochrome P450 2D6 (Homo sapiens, UniProt P10635); test: Inhibition of CYP2D6 (unknown origin) by fluorescence assay; type: ADME
Cytochrome P450 2D6, sequence (P10635 whole entry): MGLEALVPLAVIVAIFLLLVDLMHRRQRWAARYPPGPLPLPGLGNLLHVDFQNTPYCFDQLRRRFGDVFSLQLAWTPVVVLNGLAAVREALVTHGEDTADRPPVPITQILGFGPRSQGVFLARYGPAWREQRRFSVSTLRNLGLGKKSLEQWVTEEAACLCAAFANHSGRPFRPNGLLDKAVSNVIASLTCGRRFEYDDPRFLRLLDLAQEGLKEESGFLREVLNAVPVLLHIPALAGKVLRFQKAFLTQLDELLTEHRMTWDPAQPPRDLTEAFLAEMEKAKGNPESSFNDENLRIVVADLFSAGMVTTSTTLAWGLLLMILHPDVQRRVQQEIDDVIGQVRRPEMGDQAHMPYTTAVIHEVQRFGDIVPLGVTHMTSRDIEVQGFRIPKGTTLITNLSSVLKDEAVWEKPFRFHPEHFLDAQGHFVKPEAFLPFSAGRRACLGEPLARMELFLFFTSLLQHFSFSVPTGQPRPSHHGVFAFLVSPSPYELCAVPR

[9] = Half life in dog cryopreserved hepatocytes at 2.5 uM measured up to 90 mins by LC-MS/MS analysis; type: ADME, cell-based, Canis lupus familiaris, Hepatocyte; conditions: 1.5 h; summary of the method: as §3
Cytochrome P450 2C19 = Cytochrome P450 2C19 (Homo sapiens, UniProt P33261); test: Inhibition of CYP2C19 (unknown origin) by fluorescence assay; type: ADME
Cytochrome P450 2C19, sequence (P33261 whole entry): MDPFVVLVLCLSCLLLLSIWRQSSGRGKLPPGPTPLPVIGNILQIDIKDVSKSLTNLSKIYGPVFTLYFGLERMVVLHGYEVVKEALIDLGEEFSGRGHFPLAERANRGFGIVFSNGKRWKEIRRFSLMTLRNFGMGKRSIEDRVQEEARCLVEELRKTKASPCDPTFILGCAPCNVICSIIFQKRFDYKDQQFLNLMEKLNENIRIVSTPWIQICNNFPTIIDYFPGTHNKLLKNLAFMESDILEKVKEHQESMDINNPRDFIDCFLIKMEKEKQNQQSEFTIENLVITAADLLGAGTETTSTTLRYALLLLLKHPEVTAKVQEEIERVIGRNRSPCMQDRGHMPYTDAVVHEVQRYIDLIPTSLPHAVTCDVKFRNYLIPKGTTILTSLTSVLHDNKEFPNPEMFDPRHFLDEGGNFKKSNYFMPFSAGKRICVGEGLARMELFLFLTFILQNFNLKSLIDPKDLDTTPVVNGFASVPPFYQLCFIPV

[10] = Tmax in C57BL/6J mouse thigh muscle at 10 mg/kg, po by UHPLC-MS analysis; type: ADME, organism-based; summary of the method: as §1
[11] = Clearance in rat cryopreserved hepatocytes assessed per 10^6 cells at 2.5 uM measured up to 90 mins by LC-MS/MS analysis; type: ADME, cell-based, Hepatocyte; conditions: 1.5 h; summary of the method: as §3
[12] = Clearance in C57BL/6J mouse plasma at 10 mg/kg, po by UHPLC-MS analysis; type: ADME, organism-based
Summary of the method: (§4)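 Male C57BL/6J mice given a single oral 10 mg/kg dose. Plasma, brain and thigh muscle sampled at set times up to 8 h. Compound extracted from each tissue and quantified by LC–MS. n = 3, mean per time point.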

[13] = AUC (0 to 8 hrs) in C57BL/6J mouse thigh muscle at 10 mg/kg, po by UHPLC-MS analysis; type: ADME, organism-based; design: time < 8 hr, route oral, dose 10 mg/kg; conditions: in vivo; summary of the method: as §1
[14] = Permeability of the compound in PBS at pH 7.4 incubated for 2 hrs under shaking condition by PAMPA; type: ADME; conditions: pH 7.4, 2 h
[15] = Ratio of drug level in brain to plasma in C57BL/6J mouse at 10 mg/kg, po by UHPLC-MS analysis; type: ADME, organism-based; conditions: brain and plasma, read-out: BPR; summary of the method: as §4
[16] = Clearance in dog cryopreserved hepatocytes assessed per 10^6 cells at 2.5 uM measured up to 90 mins by LC-MS/MS analysis; type: ADME, cell-based, Canis lupus familiaris, Hepatocyte; conditions: 1.5 h; summary of the method: as §3
[17] = Toxicity in po dosed Wistar male rat assessed as NOAEL administered via gavage for 14 consecutive days; type: organism-based; conditions: in vivo, time 14 day; summary of the method: as §2
[18] = molecular target: T1, Serine/threonine-protein kinase mTOR; test: Displacement of alexa fluor 647-labeled kinase tracer 314 from recombinant human N-terminal GST-fused mTOR (1360 to 2549 residues) expressed in baculovirus expression system by TR-FRET assay relative to parent compound
[19] = Half life in rat cryopreserved hepatocytes at 2.5 uM measured up to 90 mins by LC-MS/MS analysis; type: ADME, cell-based, Hepatocyte; conditions: 1.5 h; summary of the method: as §3
Mus musculus [20] = test: Increase in glucose level in C57BL/6J mouse plasma at 10 mg/kg, po measured after 2 hrs by UV/Vis spectrometry analysis; type: functional, organism-based
Summary of the method: (§5)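 Male C57BL/6J mice given a single oral 10 mg/kg dose. Plasma glucose and insulin levels followed over time after dosing. Mean ± SEM.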

[21] = AUC (0 to 8 hrs) in C57BL/6J mouse brain at 10 mg/kg, po by UHPLC-MS analysis; type: ADME, organism-based; design: time < 8 hr, route oral, dose 10 mg/kg; conditions: in vivo; summary of the method: as §1
[22] = Tmax in C57BL/6J mouse brain at 10 mg/kg, po by UHPLC-MS analysis; type: ADME, organism-based; summary of the method: as §1
[23] = Half life in human cryopreserved hepatocytes at 2.5 uM measured up to 90 mins by LC-MS/MS analysis; type: ADME, cell-based, Hepatocyte; conditions: 1.5 h; summary of the method: as §3
[24] = Cmax in C57BL/6J mouse thigh muscle at 10 mg/kg, po after 30 mins by UHPLC-MS analysis; type: ADME, organism-based; design: route oral, time 30 min, dose 10 mg/kg; summary of the method: as §1
Cytochrome P450 3A4 = Cytochrome P450 3A4 (Homo sapiens, UniProt P08684); test: Inhibition of CYP3A4 (unknown origin) by fluorescence assay; type: ADME
Cytochrome P450 3A4, sequence (P08684 whole entry): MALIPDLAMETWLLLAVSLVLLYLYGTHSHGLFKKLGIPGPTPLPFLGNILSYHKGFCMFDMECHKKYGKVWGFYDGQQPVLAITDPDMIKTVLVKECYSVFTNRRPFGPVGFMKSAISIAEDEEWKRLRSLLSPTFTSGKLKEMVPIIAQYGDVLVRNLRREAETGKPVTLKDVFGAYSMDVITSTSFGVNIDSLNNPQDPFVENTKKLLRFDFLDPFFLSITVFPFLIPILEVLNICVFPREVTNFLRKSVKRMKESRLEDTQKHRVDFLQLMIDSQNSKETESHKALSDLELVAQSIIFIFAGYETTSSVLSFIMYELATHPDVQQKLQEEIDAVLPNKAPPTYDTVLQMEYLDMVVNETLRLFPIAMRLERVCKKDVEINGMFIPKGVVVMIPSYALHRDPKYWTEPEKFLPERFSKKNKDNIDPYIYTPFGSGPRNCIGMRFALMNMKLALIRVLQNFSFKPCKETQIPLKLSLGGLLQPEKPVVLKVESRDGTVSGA

Mus musculus [25] = test: Increase in insulin level in C57BL/6J mouse plasma at 10 mg/kg, po measured after 2 hrs by UV/Vis spectrometry analysis; type: functional, organism-based; summary of the method: as §5
[26] = Toxicity in BALB/c nude mouse xenografted with human OVCAR3 cells assessed as maximum tolerated dose; conditions: in vivo
Cytochrome P450 1A2 = molecular target: T2, Cytochrome P450 1A2 (Homo sapiens, UniProt P05177); test: Inhibition of CYP1A2 (unknown origin) by fluorescence assay; type: ADME
T2 sequence (P05177 whole entry): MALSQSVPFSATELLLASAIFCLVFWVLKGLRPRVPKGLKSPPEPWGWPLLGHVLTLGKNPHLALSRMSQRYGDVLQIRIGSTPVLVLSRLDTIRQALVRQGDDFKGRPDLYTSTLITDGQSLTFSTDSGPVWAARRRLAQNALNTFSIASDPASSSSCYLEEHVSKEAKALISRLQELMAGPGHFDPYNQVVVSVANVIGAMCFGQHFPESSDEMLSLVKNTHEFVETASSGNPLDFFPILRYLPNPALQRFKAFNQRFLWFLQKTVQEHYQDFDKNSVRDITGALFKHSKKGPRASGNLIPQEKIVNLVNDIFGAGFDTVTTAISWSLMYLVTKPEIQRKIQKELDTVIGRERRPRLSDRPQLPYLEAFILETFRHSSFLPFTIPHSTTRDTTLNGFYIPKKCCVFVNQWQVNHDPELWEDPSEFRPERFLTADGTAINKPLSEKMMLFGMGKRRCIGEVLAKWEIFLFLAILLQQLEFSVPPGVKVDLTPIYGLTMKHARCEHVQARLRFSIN

[27] = Toxicity in BALB/c nude mouse xenografted with human OVCAR3 cells assessed as effect on body weight at 6.3 mg/kg, po qd administered for 28 days starting from day 17 post inoculation; type: organism-based; conditions: in vivo, 672 h, time 28 day
Summary of the method: (§6)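 BALB/c nude mice inoculated subcutaneously with 5 × 10^6 OVCAR-3 cells on day 0. From day 17, dosed orally once daily for 28 days; controls received vehicle QD. Tumor size tracked over time, tumor weight taken at day 45, body weight recorded at set time points. n = 8, mean ± SEM; two-way ANOVA with Bonferroni or Dunnett's correction.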

[28] = Thermodynamic solubility of the compound in buffer at pH 1.2 incubated for 24 hrs under agitation condition by shake flask method; type: physicochemical; conditions: read-out: Therm_solubility
[29] = Half life in C57BL/6J mouse plasma at 10 mg/kg, po by UHPLC-MS analysis; type: ADME, organism-based; summary of the method: as §1
OVCAR-3 [30] = test: Antitumor activity against human OVCAR-3 cells xenografted in BALB/c nude mouse assessed as tumor growth inhibition at 6.3 mg/kg, po qd administered for 28 days starting from day 17 post inoculation and measured on day 45; type: functional, organism-based; conditions: time 28.0 day; summary of the method: as §6
[31] = Toxicity in po dosed Wistar female rat assessed as NOAEL administered via gavage for 14 consecutive days; type: organism-based; conditions: in vivo, time 14 day; summary of the method: as §2
[32] = Clearance in human cryopreserved hepatocytes assessed per 10^6 cells at 2.5 uM measured up to 90 mins by LC-MS/MS analysis; type: ADME, cell-based, Hepatocyte; conditions: 1.5 h; summary of the method: as §3
[33] = Tmax in C57BL/6J mouse plasma at 10 mg/kg, po by UHPLC-MS analysis; type: ADME, organism-based; summary of the method: as §1
[34] = Cmax in C57BL/6J mouse plasma at 10 mg/kg, po after 1 hr by UHPLC-MS analysis; type: ADME, organism-based; design: route oral, dose 10 mg/kg, time 1 hrs; conditions: in vivo; summary of the method: as §1
[35] = Clearance in mouse cryopreserved hepatocytes assessed per 10^6 cells at 2.5 uM measured up to 90 mins by LC-MS/MS analysis; type: ADME, cell-based, Hepatocyte; conditions: 1.5 h; summary of the method: as §3
OVCAR-3 [36] = test: Antitumor activity against human OVCAR-3 cells xenografted in BALB/c nude mouse assessed as effect on tumor size at 6.3 mg/kg, po qd administered for 28 days starting from day 17 post inoculation and measured on day 45 (reference value: 1031 mm3); conditions: time 28 day
[37] = Thermodynamic solubility of the compound in buffer at pH 1.2 to 6.8 incubated for 24 hrs under agitation condition by shake flask method; type: physicochemical; conditions: read-out: Therm_solubility

C[C@@H]1COCCN1c1nc(-c2cnc(N)nc2C(F)F)nc(N2CCOCC2)n1
Ki [1]: 2.7 nM
IC50 (mTORC2): 64 nM
Ki [2]: 21 nM
IC50 (mTORC1): 116 nM

Nc1ncc(-c2nc(N3CCOCC3)nc(N3CCOCC3)n2)c(C(F)F)n1
AUC [3]: 10315 ng·h/mL
half-life [4]: 1.6 h
NOAEL at 336 h [5]: 10 mg/kg
half-life [6]: 1.6 h
t1/2 [7]: 3.208 h
Cmax [8]: 1020 ng/mL
IC50 (Cytochrome P450 2D6): > 100000 nM
t1/2 [9]: 3.528 h
IC50 (Cytochrome P450 2C19): > 100000 nM
Tmax [10]: 0.5 h
CLH [11]: 1.5 µL/min
CL/F [12]: 15.6 mL/min/kg
AUC [13]: 4526 ng·h/mL
permeability [14]: 8.196 ×10⁻⁶ cm/s
Kp [15]: 0.3
CLH [16]: 6.7 µL/min
NOAEL at 336 h [17]: 3.6 mg/kg
Ratio Ki [18]: 2
t1/2 [19]: 8.67 h
Activity (Mus musculus [20]): Active
AUC [21]: 2757 ng·h/mL
Tmax [22]: 0.5 h
t1/2 [23]: 5.775 h
Cmax [24]: 1810 ng/mL
IC50 (mTORC2): 17 nM
IC50 (Cytochrome P450 3A4): > 100000 nM
Ki [2]: 33 nM
Activity (Mus musculus [25]): Active
MTD [26]: 6.3 mg/kg
IC50 (Cytochrome P450 1A2): > 100000 nM
Activity [27]: Non-Toxic
solubility thermodynamic at 24 h [28]: 13.6 µg/mL (≈ 34.5 µM)
half-life [29]: 1.7 h
growth inhibition (GI) (OVCAR-3 [30]): Active
NOAEL at 336 h [31]: 2.4 mg/kg
CLH [32]: 4 µL/min
Tmax [33]: 1 h
IC50 (mTORC1): 61 nM
Cmax [34]: 3282 ng/mL
CLH [35]: 7 µL/min
Activity (OVCAR-3 [36]): 397 mm3
solubility thermodynamic at 24 h [37]: > 1 µg/mL

Nc1ncc(-c2nc(N3CCOCC3)nc(N3C[C@H]4CC[C@@H](C3)O4)n2)c(C(F)F)n1
Ki [1]: 4.4 nM
IC50 (mTORC2): 84 nM
Ki [2]: 29 nM
IC50 (mTORC1): 139 nM

Nc1ncc(-c2nc(N3CCOCC3)nc(N3[C@@H]4CC[C@H]3COC4)n2)c(C(F)F)n1
Ki [1]: 3.4 nM
IC50 (mTORC2): 73 nM
Ki [2]: 14 nM
IC50 (mTORC1): 91 nM
